# Experimental data as given in ChEMBL document CHEMBL1275284, “Therapeutic potential of sulindac hydroxamic acid against human pancreatic and colonic cancer cells” (Eur J Med Chem, 2010).
# Active and inactive are the calls of the source. The rule behind the calls is not given here.
# Key:
# [1] = system: MIA PaCa-2; experiment: Cytotoxicity against human MIAPaCa2 cells after 72 hrs by WST-1 assay; assay type: functional, cell-based; conditions: MIA PaCa-2, 72 h
# [2] = Cytotoxicity against human COLO320 cells after 72 hrs by WST-1 assay; assay type: functional, cell-based; conditions: COLO 320, 72 h
# [3] = system: COLO 320; experiment: Induction of apoptosis in human COLO320 cells assessed as DNA internucleosomal fragmentation at 200 uM after 48 hrs relative to control; assay type: functional, cell-based
# How it was run: (§1)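 MIA PaCa-2 or COLO320 cells (DMEM, 10% FBS, 2.5% horse serum, 37 °C, 5% CO2) treated 48 h at 200 µM. Oligonucleosomal fragments in the cytoplasmic fraction measured, along with necrotic death, expressed relative to untreated control. Mean ± SEM, n = 3.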
# [4] = system: MIA PaCa-2; experiment: Induction of apoptosis in human MIAPaCa2 cells assessed as change in Bax to Bcl2 mRNA expression ratio at 200 uM after 24 hrs by RT-PCR assay relative to control; assay type: functional, cell-based
# How it was run: (§2)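 Cells exposed 24 h to 200 µM compound. bax and bcl-2 mRNA measured by semi-quantitative RT-PCR, normalized to GAPDH mRNA, and the bax:bcl-2 ratio compared with control. Mean ± SEM, n = 3.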
# [5] = system: COLO 320; experiment: Induction of apoptosis in human COLO320 cells assessed as increase in caspase 3/7 activation at 200 uM after 24 hrs by spectrofluorimetry relative to control; assay type: functional
# How it was run: (§3)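 Caspase 3/7 activity assayed after 24 h exposure of cells to 200 µM compound. Fluorescent signal of treated cells expressed as a ratio to that of vehicle-only untreated cells. Mean ± SEM, n = 3.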
# [6] = system: HUVEC; experiment: Antiangiogenic activity in HUVEC assessed as inhibition of VEGF-induced cell proliferation at 0.1 uM after 96 hrs by haemocytometry; assay type: functional, cell-based; conditions: Homo sapiens
# [7] = system: COLO 320; experiment: Induction of apoptosis in human COLO320 cells assessed as increase in Bax to Bcl2 mRNA expression ratio at 200 uM after 24 hrs by RT-PCR assay relative to control; assay type: functional; how it was run: as §2
# [8] = system: MIA PaCa-2; experiment: Induction of apoptosis in human MIAPaCa2 cells assessed as increase in caspase 3/7 activation at 200 uM after 24 hrs by spectrofluorimetry relative to control; assay type: functional; how it was run: as §3
# [9] = system: HUVEC; experiment: Cytotoxicity against HUVEC at 0.1 uM after 96 hrs by trypan blue exclusion test; assay type: cell-based; conditions: human
# [10] = system: HUVEC; experiment: Antiangiogenic activity in HUVEC assessed as inhibition of bFGF-induced cell proliferation at 0.1 uM after 96 hrs by haemocytometry; assay type: functional, cell-based; conditions: Homo sapiens
# [11] = system: MIA PaCa-2; experiment: Induction of apoptosis in human MIAPaCa2 cells assessed as DNA internucleosomal fragmentation at 200 uM after 48 hrs relative to control; assay type: functional, cell-based; how it was run: as §1
Structure (SMILES),IC50 [1] [µM],IC50 [2] [µM],Activity [3],Activity [4],fold change (FC) [5],Activity [6],Activity [7] [%],fold change (FC) [8],Activity [9],Activity [10],Activity [11]
CC1(C)OC(=O)C(c2cccc(F)c2)=C1c1ccc(S(C)(=O)=O)cc1,> 200,> 200,,,,,,,,,
CSc1ccc(C=C2C(C)=C(CC(=O)NO)c3cc(F)ccc32)cc1,32,6,inactive,inactive,5,Active,130,5,Non-toxic,Active,inactive
CC1=C(CC(=O)NO)c2cc(F)ccc2C1=Cc1ccc([S+](C)[O-])cc1 (stereo not drawn),64.1,62.5,inactive,,5,Active,,5,Non-toxic,Active,inactive
CC1=C(CC(=O)O)c2cc(F)ccc2/C1=C\c1ccc(S(C)(=O)=O)cc1 [EXISULIND],> 200,> 200,inactive,,,Active,,,,Active,inactive
CC1=C(CC(=O)O)c2cc(F)ccc2/C1=C\c1ccc([S+](C)[O-])cc1 (stereo not drawn) [SULINDAC],> 200,> 200,inactive,,,,,,,,inactive
CSc1ccc(/C=C2/C(C)=C(CC(=O)O)c3cc(F)ccc32)cc1 [SULINDAC SULFIDE],146,38.7,inactive,inactive,,Active,,,,Active,inactive
CC1=C(CC(=O)NO)c2cc(F)ccc2C1=Cc1ccc(S(C)(=O)=O)cc1,44.4,26.2,inactive,,5,Active,,5,Non-toxic,Active,inactive
